Residues, ends and D or L forms follow the SMILES beside them. *: point of attachment. X1 = N[C@@H](CCCCNC(=O)c1cnccn1)C(=O)N[C@@H](CCCCNC(=O)c1cnccn1)C(=O)N[C@@H](CCCCNC(=O)c1cnccn1)C(=O)*; Pyrazinecarbonyl = O=C(c1cnccn1)*
assay: Binding affinity to HIV1 rev response element 2B RNA by 2-AP based displacement assay; parameters: species or system Human immunodeficiency virus 1
Summary of the method: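 2-AP-labeled RRE IIB (0.1 μM) refolded at 95 °C 3 min, snap-cooled; titrated with peptide 0–20 μM in 10 mM potassium phosphate, 100 mM KCl, 1 mM MgCl2, 20 mM NaCl, pH 7.0; excitation 310 nm, emission decrease at 372 nm; Kd from Hill fit; at least duplicate, SD. Competition lines include 10-fold excess unlabeled RNA/DNA competitor.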

| Structure (SMILES) | Kd |
| --- | --- |
| N=C(N)N[C@H]1CN[C@@H](C(=O)N2C[C@H](N)C[C@@H]2C(=O)N2C[C@H](N)C[C@@H]2C(=O)NCCCC[C@H](NC(=O)[C@H]2C[C@@H](N)CN2C(=O)[C@H]2C[C@@H](N)CN2C(=O)[C@H]2C[C@@H](NC(=N)N)CN2)C(=O)N[C@@H](CCCCNC(=O)c2cnccn2)C(=O)N[C@@H](Cc2cccc3ccccc23)C(=O)N2C[C@H](N)C[C@@H]2C(=O)N[C@@H](Cc2ccc(O)cc2)C(N)=O)C1 | 2980 nM |
| N=C(N)N[C@@H]1C[C@H](C(=O)N[C@@H](Cc2ccc(O)cc2)C(N)=O)N(C(=O)[C@H](Cc2cccc3ccccc23)NC(=O)[C@H](CCCCNC(=O)c2cnccn2)NC(=O)[C@H](CCCCNC(=O)[C@H](Cc2cccc3ccccc23)NC(=O)[C@H](CCCCNC(=O)c2ccc(B3OC(=O)c4cc(O)ccc4O3)cc2)NC(=O)[C@H]2C[C@@H](NC(=N)N)CN2)NC(=O)[C@H](Cc2cccc3ccccc23)NC(=O)[C@H](CCCCNC(=O)c2ccc(B3OC(=O)c4cc(O)ccc4O3)cc2)NC(=O)[C@H]2C[C@@H](NC(=N)N)CN2)C1 | 4960 nM |
| N=C(N)N[C@@H]1C[C@H](C(=O)N[C@@H](Cc2ccc(O)cc2)C(N)=O)N(C(=O)[C@H](CCCCNC(=O)c2ccc(B(O)O)cc2)NC(=O)[C@H](CCCCNC(=O)c2ccc(B(O)O)cc2)NC(=O)[C@H](CCCCNC(=O)[C@H]2C[C@@H](N)CN2C(=O)[C@H]2C[C@@H](N)CN2C(=O)[C@H]2C[C@@H](NC(=N)N)CN2)NC(=O)[C@H]2C[C@@H](N)CN2C(=O)[C@H]2C[C@@H](N)CN2C(=O)[C@H]2C[C@@H](NC(=N)N)CN2)C1 | 4460 nM |
| NC(=O)[C@H](Cc1ccc(O)cc1)NC(=O)[C@H](CCCCNC(=O)c1cnccn1)NC(=O)[C@H](CCCCNC(=O)c1cnccn1)NC(=O)[C@H](CCCCNC(=O)c1cnccn1)NC(=O)[C@H](CCCCNC(=O)[C@H](CCCCNC(=O)c1cnccn1)NC(=O)[C@H](CCCCNC(=O)c1cnccn1)NC(=O)[C@@H](N)CCCCNC(=O)c1cnccn1)NC(=O)[C@H](CCCCNC(=O)c1cnccn1)NC(=O)[C@H](CCCCNC(=O)c1cnccn1)NC(=O)[C@@H](N)CCCCNC(=O)c1cnccn1 (H-K(Pyrazinecarbonyl)K(Pyrazinecarbonyl)K(Pyrazinecarbonyl)K(X1)K(Pyrazinecarbonyl)K(Pyrazinecarbonyl)K(Pyrazinecarbonyl)Y-NH2) | > 10000 nM |
| NC(=O)[C@H](Cc1ccc(O)cc1)NC(=O)[C@H]1C[C@@H](N)CN1C(=O)CN(CCNC(=O)[C@H](CCCCNC(=O)c1cnccn1)NC(=O)[C@H](CCCCNC(=O)[C@H](Cc1cccc2ccccc12)NC(=O)[C@H](CCCCNC(=O)c1ccc(B(O)O)cc1)NC(=O)[C@H]1C[C@@H](N)CN1)NC(=O)[C@H](Cc1cccc2ccccc12)NC(=O)[C@H](CCCCNC(=O)c1ccc(B(O)O)cc1)NC(=O)[C@H]1C[C@@H](N)CN1)C(=O)Cn1cnc2c(=O)[nH]c(N)nc21 | 3180 nM |
| N=C(N)N[C@H]1CN[C@@H](C(=O)N[C@@H](CCCCNC(=O)c2ccc(B3OC(=O)c4cc(O)ccc4O3)cc2)C(=O)N[C@@H](CCCCNC(=O)c2ccc(B3OC(=O)c4cc(O)ccc4O3)cc2)C(=O)NCCCC[C@H](NC(=O)[C@H](CCCCNC(=O)c2ccc(B3OC(=O)c4cc(O)ccc4O3)cc2)NC(=O)[C@H](CCCCNC(=O)c2ccc(B3OC(=O)c4cc(O)ccc4O3)cc2)NC(=O)[C@H]2C[C@@H](NC(=N)N)CN2)C(=O)N[C@@H](CCCCNC(=O)c2ccc(B3OC(=O)c4cc(O)ccc4O3)cc2)C(=O)N[C@@H](CCCCNC(=O)c2cnccn2)C(=O)N[C@@H](Cc2cccc3ccccc23)C(=O)N[C@@H](Cc2ccc(O)cc2)C(N)=O)C1 | > 10000 nM |

Stronger by Kd, values ahead:

| Kd | Structure (SMILES) |
| --- | --- |
| 1760 nM | N=C(N)N[C@H]1CN[C@@H](C(=O)N2C[C@H](N)C[C@@H]2C(=O)N2C[C@H](N)C[C@@H]2C(=O)NCCCC[C@H](NC(=O)[C@H]2C[C@@H](N)CN2C(=O)[C@H]2C[C@@H](N)CN2C(=O)[C@H]2C[C@@H](NC(=N)N)CN2)C(=O)NCCN(CC(=O)NCCN(CC(=O)N2C[C@H](N)C[C@@H]2C(=O)N[C@@H](Cc2ccc(O)cc2)C(N)=O)C(=O)Cn2cnc3c(=O)[nH]c(N)nc32)C(=O)Cn2cnc3c(=O)[nH]c(N)nc32)C1 |
| 1320 nM | N=C(N)N[C@@H]1C[C@H](C(=O)N[C@@H](CCCCNC(=O)c2cnccn2)C(=O)N2C[C@H](N)C[C@@H]2C(=O)N[C@@H](Cc2ccc(O)cc2)C(N)=O)N(C(=O)[C@H](CCCCNC(=O)[C@H]2C[C@@H](N)CN2C(=O)[C@H]2C[C@@H](N)CN2C(=O)[C@H]2C[C@@H](NC(=N)N)CN2)NC(=O)[C@H]2C[C@@H](N)CN2C(=O)[C@H]2C[C@@H](N)CN2C(=O)[C@H]2C[C@@H](NC(=N)N)CN2)C1 |
| 1300 nM | N=C(N)N[C@@H]1C[C@H](C(=O)N2C[C@H](NC(=N)N)C[C@@H]2C(=O)N[C@@H](CCCCNC(=O)c2cnccn2)C(=O)N[C@@H](Cc2ccc(O)cc2)C(N)=O)N(C(=O)[C@H](CCCCNC(=O)[C@H](CCCCNC(=O)c2cnccn2)NC(=O)[C@H]2C[C@@H](N)CN2C(=O)[C@H]2C[C@@H](NC(=N)N)CN2)NC(=O)[C@H](CCCCNC(=O)c2cnccn2)NC(=O)[C@H]2C[C@@H](N)CN2C(=O)[C@H]2C[C@@H](NC(=N)N)CN2)C1 |
| 1180 nM | N=C(N)N[C@H]1CN[C@@H](C(=O)N2C[C@H](N)C[C@@H]2C(=O)NCCN(CC(=O)NCCCC[C@H](NC(=O)CN(CCNC(=O)[C@H]2C[C@@H](N)CN2C(=O)[C@H]2C[C@@H](NC(=N)N)CN2)C(=O)Cn2cnc3c(=O)[nH]c(N)nc32)C(=O)NCCN(CC(=O)N[C@@H](CCCCNC(=O)c2ccc(B3OC(=O)c4cc(O)ccc4O3)cc2)C(=O)N[C@@H](CCCCNC(=O)c2cnccn2)C(=O)N[C@@H](Cc2ccc(O)cc2)C(N)=O)C(=O)Cn2cnc3c(=O)[nH]c(N)nc32)C(=O)Cn2cnc3c(=O)[nH]c(N)nc32)C1 |
| 1110 nM | N=C(N)N[C@@H]1C[C@H](C(=O)N2C[C@H](N)C[C@@H]2C(=O)N[C@@H](Cc2ccc(O)cc2)C(N)=O)N(C(=O)CN(CCNC(=O)[C@H](CCCCNC(=O)[C@H]2C[C@@H](NC(=N)N)CN2C(=O)[C@H]2C[C@@H](N)CN2C(=O)[C@@H](N)CCCCNC(=O)c2cnccn2)NC(=O)[C@H]2C[C@@H](NC(=N)N)CN2C(=O)[C@H]2C[C@@H](N)CN2C(=O)[C@@H](N)CCCCNC(=O)c2cnccn2)C(=O)Cn2cnc3c(=O)[nH]c(N)nc32)C1 |
| 1020 nM | N=C(N)N[C@H]1CN[C@@H](C(=O)N2C[C@H](N)C[C@@H]2C(=O)N2C[C@H](N)C[C@@H]2C(=O)NCCCC[C@H](NC(=O)[C@H]2C[C@@H](N)CN2C(=O)[C@H]2C[C@@H](N)CN2C(=O)[C@H]2C[C@@H](NC(=N)N)CN2)C(=O)N[C@@H](CCCCNC(=O)c2cnccn2)C(=O)NCCN(CC(=O)N2C[C@H](N)C[C@@H]2C(=O)N[C@@H](Cc2ccc(O)cc2)C(N)=O)C(=O)Cn2cnc3c(=O)[nH]c(N)nc32)C1 |
| 720 nM | N=C(N)N[C@@H]1C[C@H](C(=O)N2C[C@H](N)C[C@@H]2C(=O)N[C@@H](Cc2ccc(O)cc2)C(N)=O)N(C(=O)[C@H]2C[C@@H](N)CN2C(=O)[C@H](CCCCNC(=O)[C@H]2C[C@@H](N)CN2C(=O)[C@H]2C[C@@H](NC(=N)N)CN2C(=O)[C@H]2C[C@@H](N)CN2)NC(=O)[C@H]2C[C@@H](N)CN2C(=O)[C@H]2C[C@@H](NC(=N)N)CN2C(=O)[C@H]2C[C@@H](N)CN2)C1 |
| 660 nM | N=C(N)N[C@H]1CN[C@@H](C(=O)N2C[C@H](N)C[C@@H]2C(=O)N[C@@H](Cc2cccc3ccccc23)C(=O)NCCCC[C@H](NC(=O)[C@H](Cc2cccc3ccccc23)NC(=O)[C@H]2C[C@@H](N)CN2C(=O)[C@H]2C[C@@H](NC(=N)N)CN2)C(=O)NCCN(CC(=O)NCCN(CC(=O)N[C@@H](Cc2cccc3ccccc23)C(=O)N[C@@H](Cc2ccc(O)cc2)C(N)=O)C(=O)Cn2cnc3c(=O)[nH]c(N)nc32)C(=O)Cn2cnc3c(=O)[nH]c(N)nc32)C1 |

From ChEMBL document CHEMBL4152378, “Discovery of a Branched Peptide That Recognizes the Rev Response Element (RRE) RNA and Blocks HIV-1 Replication” (J Med Chem, 2018)
